Measurements from paper PMC8268672 (Bioorganic Chemistry, 2021).
Values after ≈ are worked out from the molar mass of the structure shown.

Columns and labels:
Assay type in all cases: cell-based
[1] = system: Escherichia coli (ATCC 8739); assay: MIC, broth microdilution; conditions: ATCC8739, read-out: Minimum inhibitory concentration (MIC), EC
In short: (§1)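 Broth microdilution per CLSI in Mueller-Hinton broth, using two-fold serial dilutions of test compound and reference drugs from 512 to 0.25. Bacterial broth cultures were grown 2-6 h to 0.5 McFarland turbidity, then diluted with sterile solution to the final inoculum. MIC is reported in µg/mL.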

[2] = system: Pseudomonas aeruginosa (MCCB 0035); assay: MIC, broth microdilution; conditions: read-out: Minimum inhibitory concentration (MIC), PA
In short: as §1

[3] = system: Klebsiella aerogenes (NCIM-2098); assay: MIC, broth microdilution; conditions: NCIM2098, read-out: Minimum inhibitory concentration (MIC), KA
In short: (§2)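 Antibacterial MICs by CLSI broth microdilution in Mueller-Hinton broth. Test compounds and standard drugs are serially diluted two-fold from 512 to 0.25. The bacterial broth culture is grown 2-6 h to a 0.5 McFarland turbidity, then adjusted with sterile solution to the final inoculum.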

[4] = system: Staphylococcus aureus (ATCC 29213); assay: MIC, broth microdilution; conditions: ATCC29213, read-out: Minimum inhibitory concentration (MIC), SA
In short: as §2

[5] = system: Bacillus cereus (NCIM-2458); assay: MIC, broth microdilution; conditions: NCIM2458, read-out: Minimum inhibitory concentration (MIC), BC
In short: as §1

[6] = system: Aspergillus niger (NCIM 2191); assay: MIC, broth microdilution; conditions: NCIM2191, read-out: Minimum inhibitory concentration (MIC), AN
In short: (§3)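 Antifungal MICs by CLSI broth microdilution in Sabouraud liquid medium. Test compounds and standard drugs are serially diluted two-fold from 512 to 0.25. The fungal broth culture is grown 24 h at 35 °C to a 0.5 McFarland turbidity, then adjusted with sterile solution to the final inoculum.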

[7] = system: Candida albicans (NCIM 2087); assay: MIC, broth microdilution; conditions: NCIM2087, read-out: Minimum inhibitory concentration (MIC), CA
In short: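 CLSI broth microdilution in Sabouraud liquid medium, with test compound two-fold serially diluted from 512 to 0.25. Fungal broth culture grown 24 h at 35 °C to 0.5 McFarland turbidity, then adjusted with sterile solution to a final […] inoculum. MIC expressed in µg/mL.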

[8] = system: Aspergillus fumigatus (NCIM 2081); assay: MIC, broth microdilution; conditions: NCIM2081, read-out: Minimum inhibitory concentration (MIC), AF
In short: as §3

[9] = system: Cryptococcus neoformans (ATCC 9011); assay: MIC, broth microdilution; conditions: ATCC9011, read-out: Minimum inhibitory concentration (MIC), CN
In short: as §3

[10] = system: Escherichia coli (ATCC 8739); assay: Agar disk diffusion, inhibition zone; conditions: 100 µg/8 mm disc, triplicate, mean ± SD
In short: (§4)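 Agar disk diffusion on Mueller-Hinton agar plates seeded with a standard bacterial suspension. Test compound stock in DMSO, diluted with distilled water; 8 mm sterile filter-paper discs soaked in the solution. Ampicillin was the reference. Plates incubated at 35 °C for 24 h, in triplicate. Read-out is the average inhibition-zone diameter (mm) around each disc.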

[11] = system: Pseudomonas aeruginosa (MCCB 0035); assay: Agar disk diffusion, inhibition zone; conditions: 100 µg/8 mm disc, triplicate, mean ± SD
[12] = system: Salmonella typhimurium (NCIM-2501); assay: Agar disk diffusion, inhibition zone; conditions: 100 µg/8 mm disc, triplicate, mean ± SD
[13] = system: Klebsiella aerogenes (NCIM-2098); assay: Agar disk diffusion, inhibition zone; conditions: 100 µg/8 mm disc, triplicate, mean ± SD
[14] = system: Staphylococcus aureus (ATCC 29213); assay: Agar disk diffusion, inhibition zone; conditions: 100 µg/8 mm disc, triplicate, mean ± SD
In short: as §4

[15] = system: Bacillus cereus (NCIM-2458); assay: Agar disk diffusion, inhibition zone; conditions: 100 µg/8 mm disc, triplicate, mean ± SD
[16] = system: Lactobacillus casei (NCIM-2651); assay: Agar disk diffusion, inhibition zone; conditions: 100 µg/8 mm disc, triplicate, mean ± SD
[17] = system: Streptococcus pneumonia (ATCC 49619); assay: Agar disk diffusion, inhibition zone; conditions: 100 µg/8 mm disc, triplicate, mean ± SD
[18] = system: Aspergillus niger (NCIM 2191); assay: Agar disk diffusion, inhibition zone; conditions: 100 µg/8 mm disc, triplicate, mean ± SD
In short: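 For the fungal strain, discs soaked in test compound solution (DMSO stock diluted with distilled water) sat on seeded Mueller-Hinton agar. Clotrimazole was the reference. Incubation ran 48 h at 35 °C, in triplicate. Zone of growth inhibition recorded in mm as the mean diameter around each disc.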

[19] = system: Candida albicans (NCIM 2087); assay: Agar disk diffusion, inhibition zone; conditions: 100 µg/8 mm disc, triplicate, mean ± SD
[20] = system: Aspergillus fumigatus (NCIM 2081); assay: Agar disk diffusion, inhibition zone; conditions: 100 µg/8 mm disc, triplicate, mean ± SD
[21] = system: Cryptococcus neoformans (ATCC 9011); assay: Agar disk diffusion, inhibition zone; conditions: 100 µg/8 mm disc, triplicate, mean ± SD

MIC [1]	MIC [2]	MIC [3]	MIC [4]	MIC [5]	MIC [6]	MIC [7]	MIC [8]	MIC [9]	SMILES	Diameter of growth inhibition zone, EC [10]	Diameter of growth inhibition zone, PA [11]	Diameter of growth inhibition zone, ST [12]	Diameter of growth inhibition zone, KA [13]	Diameter of growth inhibition zone, SA [14]	Diameter of growth inhibition zone, BC [15]	Diameter of growth inhibition zone, LC [16]	Diameter of growth inhibition zone, SP [17]	Diameter of growth inhibition zone, AN [18]	Diameter of growth inhibition zone, CA [19]	Diameter of growth inhibition zone, AF [20]	also measured
4 µg/mL (≈ 9.7 µM)	4 µg/mL (≈ 9.7 µM)	8 µg/mL (≈ 19.4 µM)	16 µg/mL (≈ 38.8 µM)	32 µg/mL (≈ 77.6 µM)	32 µg/mL (≈ 77.6 µM)	16 µg/mL (≈ 38.8 µM)	16 µg/mL (≈ 38.8 µM)	32 µg/mL (≈ 77.6 µM)	Cc1ccc(S(=O)(=O)N2C(=O)CSC2c2ccc(Br)cc2)cc1 (stereo not drawn) [5d, 2-(4-Bromophenyl)-3-[(4-methylphenyl)sulfonyl]-1,3-thiazolidin-4-one]	20 ± 0.9 mm	20 ± 1.1 mm	14 ± 0.6 mm	18 ± 0.3 mm	21 ± 2.3 mm	12 ± 0.4 mm	18 ± 0.44 mm	10 ± 1.6 mm	11.8 ± 0.66 mm	12.9 ± 0.5 mm	9.8 ± 0.5 mm	Diameter of growth inhibition zone, CN [21]: 17 ± 1.0 mm
8 µg/mL (≈ 21.7 µM)	16 µg/mL (≈ 43.5 µM)	8 µg/mL (≈ 21.7 µM)	32 µg/mL (≈ 87 µM)	32 µg/mL (≈ 87 µM)	16 µg/mL (≈ 43.5 µM)	16 µg/mL (≈ 43.5 µM)	64 µg/mL (≈ 174 µM)	32 µg/mL (≈ 87 µM)	Cc1ccc(S(=O)(=O)N2C(=O)CSC2c2cccc(Cl)c2)cc1 (stereo not drawn) [5f, 2-(3-Chlorophenyl)-3-[(4-methylphenyl)sulfonyl]-1,3-thiazolidin-4-one]	18 ± 0.23 mm	18 ± 0.56 mm	14 ± 0.2 mm	18 ± 0.23 mm	20 ± 1.2 mm	12 ± 2.2 mm	14 ± 0.6 mm	18 ± 0.7 mm	11.2 ± 0.6 mm	12 ± 0.35 mm	11.8 ± 1.5 mm	Diameter of growth inhibition zone, CN [21]: 10 ± 0.7 mm
16 µg/mL (≈ 45.5 µM)	32 µg/mL (≈ 91.1 µM)	32 µg/mL (≈ 91.1 µM)	16 µg/mL (≈ 45.5 µM)	16 µg/mL (≈ 45.5 µM)	32 µg/mL (≈ 91.1 µM)	16 µg/mL (≈ 45.5 µM)	8 µg/mL (≈ 22.8 µM)	16 µg/mL (≈ 45.5 µM)	Cc1ccc(S(=O)(=O)N2C(=O)CSC2c2cccc(F)c2)cc1 (stereo not drawn) [5i, 2-(3-Fluorophenyl)-3-[(4-methylphenyl)sulfonyl]-1,3-thiazolidin-4-one]	22.8 ± 0.63 mm	18 ± 0.23 mm	10 ± 0.76 mm	12 ± 0.4 mm	17 ± 0.53 mm	14 ± 0.9 mm	18 ± 1.62 mm	12 ± 0.4 mm	11 ± 0.9 mm	15 ± 0.32 mm	15 ± 0.6 mm	Diameter of growth inhibition zone, CN [21]: 14 ± 1.3 mm
16 µg/mL (≈ 45.8 µM)	32 µg/mL (≈ 91.6 µM)	16 µg/mL (≈ 45.8 µM)	64 µg/mL (≈ 183 µM)	128 µg/mL (≈ 366 µM)	64 µg/mL (≈ 183 µM)	16 µg/mL (≈ 45.8 µM)	64 µg/mL (≈ 183 µM)	128 µg/mL (≈ 366 µM)	Cc1ccc(S(=O)(=O)N2C(=O)CSC2c2cccc(O)c2)cc1 (stereo not drawn) [5l, 2-(3-Hydroxyphenyl)-3-[(4-methylphenyl)sulfonyl]-1,3-thiazolidin-4-one]	17.8 ± 1.1 mm	16 ± 1.5 mm	10 ± 0.3 mm	14 ± 0.4 mm	14 ± 1.2 mm	08 ± 0.5 mm	12 ± 1.6 mm	10 ± 0.5 mm	14 ± 1.5 mm	17 ± 0.5 mm	12 ± 2.3 mm	Diameter of growth inhibition zone, CN [21]: 12 ± 1.4 mm

The next lines start with the molecule.

SMILES	MIC [1]	MIC [2]	MIC [3]	MIC [4]	MIC [5]	MIC [6]	MIC [7]	MIC [8]	MIC [9]	Diameter of growth inhibition zone, EC [10]	Diameter of growth inhibition zone, PA [11]	Diameter of growth inhibition zone, ST [12]	Diameter of growth inhibition zone, KA [13]	Diameter of growth inhibition zone, SA [14]	Diameter of growth inhibition zone, BC [15]	Diameter of growth inhibition zone, LC [16]	Diameter of growth inhibition zone, SP [17]	Diameter of growth inhibition zone, AN [18]	Diameter of growth inhibition zone, CA [19]	Diameter of growth inhibition zone, AF [20]	also measured
Cc1ccc(S(=O)(=O)N2C(=O)CSC2c2ccccc2Br)cc1 (stereo not drawn) [5b, 2-(2-Bromophenyl)-3-[(4-methylphenyl)sulfonyl]-1,3-thiazolidin-4-one]	16 µg/mL (≈ 38.8 µM)	32 µg/mL (≈ 77.6 µM)	64 µg/mL (≈ 155 µM)	32 µg/mL (≈ 77.6 µM)	64 µg/mL (≈ 155 µM)	64 µg/mL (≈ 155 µM)	32 µg/mL (≈ 77.6 µM)	64 µg/mL (≈ 155 µM)	128 µg/mL (≈ 310 µM)	14 ± 0.56 mm	15 ± 0.93 mm	12 ± 0.7 mm	10 ± 0.5 mm	16 ± 1.1 mm	10 ± 0.34 mm	10 ± 0.6 mm	08 ± 0.7 mm	10.8 ± 0.51 mm	11.6 ± 0.65 mm	10 ± 0.9 mm	Diameter of growth inhibition zone, CN [21]: 7.2 ± 0.3 mm
Cc1ccc(S(=O)(=O)N2C(=O)CSC2c2ccccc2C)cc1 (stereo not drawn) [5r, 2-(2-Methylphenyl)-3-[(4-methylphenyl)sulfonyl]-1,3-thiazolidin-4-one]	64 µg/mL (≈ 184 µM)	64 µg/mL (≈ 184 µM)	128 µg/mL (≈ 368 µM)	64 µg/mL (≈ 184 µM)	128 µg/mL (≈ 368 µM)	64 µg/mL (≈ 184 µM)	64 µg/mL (≈ 184 µM)	128 µg/mL (≈ 368 µM)	128 µg/mL (≈ 368 µM)	15 ± 0.69 mm	16 ± 1.9 mm	08 ± 0.6 mm	08 ± 0.3 mm	14 ± 1.1 mm	08 ± 0.4 mm	10 ± 0.7 mm	08 ± 0.8 mm	9.8 ± 0.9 mm	10 ± 0.6 mm	9.6 ± 0.9 mm	Diameter of growth inhibition zone, CN [21]: 11 ± 0.7 mm
CC1(C)S[C@@H]2[C@H](NC(=O)[C@H](N)c3ccccc3)C(=O)N2[C@H]1C(=O)O [AA, Ampicillin, reference compound]	1 µg/mL (≈ 2.86 µM)	4 µg/mL (≈ 11.4 µM)	8 µg/mL (≈ 22.9 µM)	2 µg/mL (≈ 5.72 µM)	4 µg/mL (≈ 11.4 µM)	–	–	–	–	18 mm	17 mm	18 mm	17 mm	21 mm	19 mm	20 mm	17 mm	–	–	–	–
Clc1ccccc1C(c1ccccc1)(c1ccccc1)n1ccnc1 [CL, Clotrimazole, reference compound]	–	–	–	–	–	16 µg/mL (≈ 46.4 µM)	4 µg/mL (≈ 11.6 µM)	1 µg/mL (≈ 2.9 µM)	2 µg/mL (≈ 5.8 µM)	–	–	–	–	–	–	–	–	23 mm	24 mm	22 mm	Diameter of growth inhibition zone, CN [21]: 19 mm
